Consider 9 compounds from ChEMBL document CHEMBL4033747, “Design and synthesis of a novel inhibitor of T. Viride chitinase through an in silico target fishing protocol” (Bioorg Med Chem Lett, 2017).

In brackets after ≈: the same amount, converted by molar mass.

In one experiment the target is Chitinase (Hypocrea rufa, UniProt D2K848). Put plainly: Inhibition of Trichoderma viride chitinase incubated for 10 mins to 3 hrs using 4-nitrophenyl N-acetyl-beta-D-glucosaminide substrate by spectrophotometry. The method, boiled down:
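Commercial Trichoderma viride chitinase preincubated with varying inhibitor concentrations directly in the reading plate, room temperature, 3 h. Substrate 4-nitrophenyl N-acetyl-β-D-glucosaminide then added. […] IC50 and Ki calculated from these readings.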

A further experiment deals with Candida albicans. Put plainly: Antifungal activity against Candida albicans incubated for 24 hrs by visual and spectrophotometry method. It is filed as functional.
Experiment [1] deals with Meyerozyma guilliermondii. The experiment can be described thus: Antifungal activity against Candida guillermondii incubated for 24 hrs by visual and spectrophotometry method. It is filed as functional.
For another experiment, the system named is Pichia kudriavzevii. The experiment can be described thus: Antifungal activity against Candida krusei incubated for 24 hrs by visual and spectrophotometry method. It is filed as functional.
The next experiment concerns Candida parapsilosis. The experiment can be described thus: Antifungal activity against Candida parapsilosis incubated for 24 hrs by visual and spectrophotometry method. It is filed as functional. The settings on record: Lodderomyces parapsilosis.
In a further experiment the test system is Candida tropicalis. The experiment can be described thus: Antifungal activity against Candida tropicalis incubated for 24 hrs by visual and spectrophotometry method. The experiment is classed as functional.
The test system of a further experiment is Kluyveromyces marxianus. Put plainly: Antifungal activity against Candida kefyr incubated for 24 hrs by visual and spectrophotometry method. It is filed as functional.
A further experiment deals with Nakaseomyces glabratus. The experiment can be described thus: Antifungal activity against Candida glabrata incubated for 24 hrs by visual and spectrophotometry method. The experiment is classed as functional.

Sequence of Chitinase (D2K848 whole entry): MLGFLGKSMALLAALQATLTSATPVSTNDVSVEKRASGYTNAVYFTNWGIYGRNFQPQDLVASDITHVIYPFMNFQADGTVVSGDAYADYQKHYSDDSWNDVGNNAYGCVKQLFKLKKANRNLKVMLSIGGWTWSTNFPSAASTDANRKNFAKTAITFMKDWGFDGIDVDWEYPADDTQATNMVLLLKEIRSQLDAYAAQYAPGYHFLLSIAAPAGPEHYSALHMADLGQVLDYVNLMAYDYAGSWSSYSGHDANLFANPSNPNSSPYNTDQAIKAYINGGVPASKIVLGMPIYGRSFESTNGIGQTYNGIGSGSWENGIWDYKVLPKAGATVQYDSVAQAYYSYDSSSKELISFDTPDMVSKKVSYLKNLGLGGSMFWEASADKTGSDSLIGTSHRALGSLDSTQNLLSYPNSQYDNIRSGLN

Broadly, the IC50 is the concentration that inhibits the measured activity by half. In general, Ki refers to the equilibrium dissociation constant of an inhibitor or competing ligand from its target. A high value points to a looser hold on the target. Consider `C=C(C)CNC(=N)NCCCCCCN1CCCCCCCCNC(=N)NC1=O`, for which, at Chitinase, half-maximal inhibition (IC50) was put at 108 µM and the Ki was found to be 34.8 µM.
For `C/C=C/CNC(=N)NCCCCCCN1CCCCCCCCNC(=N)NC1=O` the same measures were 111 µM and 35.8 µM.
In general, MIC90 refers to the lowest concentration that inhibits either 90% of growth or 90% of the strains tested, depending on the study. Lower therefore signals greater potency. The compound `C/C=C/CNC(=N)NCCCCCCCCN1CCCCCCOc2ccccc2CNC(=N)NC1=O` yielded an IC50 on Chitinase of 35.5 µM. The same compound displayed a Ki on Chitinase of 14.1 µM. For the same compound, the MIC90 against Candida albicans is 4 µg/mL (≈ 7.79 µM); in experiment [1], 2 µg/mL (≈ 3.89 µM); with Pichia kudriavzevii, 4 µg/mL (≈ 7.79 µM); in the experiment on Candida parapsilosis it was 2 µg/mL (≈ 3.89 µM); against Candida tropicalis, 1 µg/mL (≈ 1.95 µM); in the experiment on Kluyveromyces marxianus, 2 µg/mL (≈ 3.89 µM). The same compound gave an MIC90 in the experiment on Nakaseomyces glabratus of 16 µg/mL (≈ 31.1 µM).
For `C#CCNC(=N)NCCCCCCN1CCCCCCCCNC(=N)NC1=O`, at Chitinase, the IC50 was 97 µM and the Ki was determined as 31.3 µM.
On the same counts, the results for `C/C=C/CNC(=N)NCCCCCCCCN1CCCCCCCCNC(=N)NC1=O` are 157 µM and 50.8 µM.
On the same counts, the results for `N=C(NCCCCCCCCN1CCCCCCCCNC(=N)NC1=O)NCC1CC1` are 130 µM and 42 µM.
`CNC(=O)NC(=N)NCCCCCCCCN1CCCCCCOc2ccccc2CNC(=N)NC1=O` yielded an IC50 against Chitinase of 0.68 µM. Besides, the Ki on Chitinase came out at 0.22 µM. Besides, the MIC90 against Candida albicans worked out at 25 µg/mL (≈ 48.4 µM); in experiment [1] it was 25 µg/mL (≈ 48.4 µM); with Pichia kudriavzevii, 12 µg/mL (≈ 23.2 µM); in the experiment with Candida parapsilosis it was 25 µg/mL (≈ 48.4 µM); with Candida tropicalis, 12 µg/mL (≈ 23.2 µM); against Kluyveromyces marxianus, 6 µg/mL (≈ 11.6 µM). In addition, the MIC90 against Nakaseomyces glabratus came out at 25 µg/mL (≈ 48.4 µM).
On Chitinase, `CCNC(=N)NCCCCCCN1CCCCCCCCNC(=N)NC1=O` yielded an IC50 of 140 µM and a Ki of 45.3 µM.
On the same counts, the results for `C/C=C/CNC(=N)NCCCCCCCCN1CCCCCOc2ccccc2CNC(=N)NC1=O` are 55 µM and 17.8 µM.
